Results taken from ChEMBL document CHEMBL3627695, “1-Benzyl-2-methyl-3-indolylmethylene barbituric acid derivatives: Anti-cancer agents that target nucleophosmin 1 (NPM1)” (Bioorg Med Chem, 2015).
Activity calls are given as the source filed them. The calls are words filed in the database; no cut-off is given here.

Legend:
OCI-AML-3 = assay: (§1) Anticancer activity against human OCI-AML3 cells expressing mutant NPM1 assessed as apoptosis for 48 hrs by annexin-V and TO-PRO3 staining based flow cytometry; format: functional, cell-based
Method in brief: (§2)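 OCI-AML3 cells (NPM1c+) in logarithmic growth, passaged 2–3 times weekly. Cells were exposed to the indicated compound concentrations for 48 hr, then stained with annexin V and TO-PRO 3. Percent apoptotic cells was read by flow cytometry. AP50 is the concentration at which 50% of cells undergo apoptosis.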

SK-OV-3 = assay: Anticancer activity against human SKOV3 cells after 48 hrs by sulforhodamine B assay; format: functional; details: SK-OV-3, 48 h
Method in brief: (§3)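 NCI-60 human tumour cell line panel. Compounds dissolved in DMSO/H2O and tested at five 10-fold dilutions (10⁻⁴ M to 10⁻⁸ M) for 48 hr. GI50 is the molar concentration giving 50% reduction in net cell growth relative to cell numbers on day 0.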

IGROV-1 = assay: Anticancer activity against human IGROV1 cells after 48 hrs by sulforhodamine B assay; format: functional; details: IGROV-1, 48 h; method in brief: as §3
A498 = assay: Anticancer activity against human A498 cells after 48 hrs by sulforhodamine B assay; format: functional; details: A498, 48 h; method in brief: as §3
[1] = Anticancer activity against human NCI-ADR-RES cells after 48 hrs by sulforhodamine B assay; format: functional; method in brief: as §3
[2] = Anticancer activity against human HOP92 cells after 48 hrs by sulforhodamine B assay; format: functional; details: HOP-92, 48 h; method in brief: as §3
CAKI-1 = assay: Anticancer activity against human Caki1 cells after 48 hrs by sulforhodamine B assay; format: functional; details: CAKI-1, 48 h; method in brief: as §3
ACHN = assay: Anticancer activity against human ACHN cells after 48 hrs by sulforhodamine B assay; format: functional; method in brief: as §3
M14 = assay: Anticancer activity against human M14 cells after 48 hrs by sulforhodamine B assay; format: functional; details: M14, 48 h; method in brief: as §3
[3] = Anticancer activity against human MOLT4 cells after 48 hrs by sulforhodamine B assay; format: functional; details: MOLT-4, 48 h; method in brief: as §3
TK-10 = assay: Anticancer activity against human TK10 cells after 48 hrs by sulforhodamine B assay; format: functional; details: TK-10, 48 h
Method in brief: (§4)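 NCI-60 panel protocol. Compounds were dissolved in DMSO/H2O and tested at five 10-fold concentrations (10⁻⁴ to 10⁻⁸ M) with 48 hr incubation. GI50 is the molar concentration giving a 50% reduction in net cell growth relative to cell numbers on day 0.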

T47D = assay: Anticancer activity against human T47D cells after 48 hrs by sulforhodamine B assay; format: functional; method in brief: as §4
[4] = Anticancer activity against human RPMI8226 cells after 48 hrs by sulforhodamine B assay; format: functional; details: RPMI-8226, 48 h; method in brief: as §3
SK-MEL-5 = assay: Anticancer activity against human SK-MEL-5 cells after 48 hrs by sulforhodamine B assay; format: functional; details: SK-MEL-5, 48 h; method in brief: as §3
SN12C = assay: Anticancer activity against human SN12C cells after 48 hrs by sulforhodamine B assay; format: functional; method in brief: as §3
[5] = Anticancer activity against human Hs 578T cells after 48 hrs by sulforhodamine B assay; format: functional; method in brief: as §3
OVCAR-4 = assay: Anticancer activity against human OVCAR4 cells after 48 hrs by sulforhodamine B assay; format: functional; details: OVCAR-4, 48 h; method in brief: as §3
U-251 = assay: Anticancer activity against human U251 cells after 48 hrs by sulforhodamine B assay; format: functional; details: U-251, 48 h; method in brief: as §4
SNB-19 = assay: Anticancer activity against human SNB19 cells after 48 hrs by sulforhodamine B assay; format: functional; details: SNB-19, 48 h; method in brief: as §3
MCF7 = assay: Anticancer activity against human MCF7 cells after 48 hrs by sulforhodamine B assay; format: functional; details: MCF7, 48 h; method in brief: as §3
SNB-75 = assay: Anticancer activity against human SNB75 cells after 48 hrs by sulforhodamine B assay; format: functional; details: SNB-75, 48 h; method in brief: as §3
MDA-MB-468 = assay: Anticancer activity against human MDA-MB-468 cells after 48 hrs by sulforhodamine B assay; format: functional; details: MDA-MB-468, 48 h; method in brief: as §3
NCI-H226 = assay: Anticancer activity against human NCI-H226 cells after 48 hrs by sulforhodamine B assay; format: functional; details: NCI-H226, 48 h; method in brief: as §3
SF-268 = assay: Anticancer activity against human SF268 cells after 48 hrs by sulforhodamine B assay; format: functional; details: SF-268, 48 h; method in brief: as §3
[6] = Anticancer activity against human LOXIMVI cells after 48 hrs by sulforhodamine B assay; format: functional; details: LOX IMVI; method in brief: as §3
NCI-H322M = assay: Anticancer activity against human NCI-H322M cells after 48 hrs by sulforhodamine B assay; format: functional; method in brief: as §3
NCI-H522 = assay: Anticancer activity against human NCI-H522 cells after 48 hrs by sulforhodamine B assay; format: functional; details: NCI-H522, 48 h; method in brief: as §3
DU-145 = assay: Anticancer activity against human DU145 cells after 48 hrs by sulforhodamine B assay; format: functional; details: DU-145, 48 h; method in brief: as §3
CCRF-CEM = assay: Anticancer activity against human CCRF-CEM cells after 48 hrs by sulforhodamine B assay; format: functional; method in brief: as §3
SK-MEL-2 = assay: Anticancer activity against human SK-MEL-2 cells after 48 hrs by sulforhodamine B assay; format: functional; details: SK-MEL-2, 48 h; method in brief: as §3
SK-MEL-28 = assay: Anticancer activity against human SK-MEL-28 cells after 48 hrs by sulforhodamine B assay; format: functional; details: SK-MEL-28, 48 h; method in brief: as §3
A549 = assay: Anticancer activity against human A549/ATCC cells after 48 hrs by sulforhodamine B assay; format: functional; details: A549, 48 h; method in brief: as §3
K562 = assay: Anticancer activity against human K562 cells after 48 hrs by sulforhodamine B assay; format: functional; details: K562, 48 h; method in brief: as §3
UACC-257 = assay: Anticancer activity against human UACC257 cells after 48 hrs by sulforhodamine B assay; format: functional; details: UACC-257, 48 h; method in brief: as §4
[7] = Anticancer activity against human SF539 cells after 48 hrs by sulforhodamine B assay; format: functional; details: SF-539, 48 h; method in brief: as §3
786-0 = assay: Anticancer activity against human 786-0 cells after 48 hrs by sulforhodamine B assay; format: functional; details: 786-0, 48 h; method in brief: as §3
[8] = as §1; format: functional, cell-based; details: OCI-AML-3, 48 h; method in brief: as §2
KM12 = assay: Anticancer activity against human KM12 cells after 48 hrs by sulforhodamine B assay; format: functional; details: KM12, 48 h; method in brief: as §3
BT-549 = assay: Anticancer activity against human BT549 cells after 48 hrs by sulforhodamine B assay; format: functional; details: BT-549, 48 h; method in brief: as §3
HCT-15 = assay: Anticancer activity against human HCT15 cells after 48 hrs by sulforhodamine B assay; format: functional; details: HCT-15, 48 h; method in brief: as §3
HL-60(TB) = assay: Anticancer activity against human HL-60(TB) cells after 48 hrs by sulforhodamine B assay; format: functional; details: HL-60, 48 h; method in brief: as §3
OVCAR-8 = assay: Anticancer activity against human OVCAR8 cells after 48 hrs by sulforhodamine B assay; format: functional; details: OVCAR-8, 48 h; method in brief: as §3
MDA-MB-231 = assay: Anticancer activity against human MDA-MB-231 cells after 48 hrs by sulforhodamine B assay; format: functional; details: MDA-MB-231, 48 h; method in brief: as §3
[9] = Anticancer activity against human SF295 cells after 48 hrs by sulforhodamine B assay; format: functional; details: SF-295, 48 h; method in brief: as §3
UO-31 = assay: Anticancer activity against human UO31 cells after 48 hrs by sulforhodamine B assay; format: functional; details: UO-31, 48 h; method in brief: as §4
OVCAR-3 = assay: Anticancer activity against human OVCAR3 cells after 48 hrs by sulforhodamine B assay; format: functional; details: OVCAR-3, 48 h; method in brief: as §3
Malme-3M = assay: Anticancer activity against human MALME-3M cells after 48 hrs by sulforhodamine B assay; format: functional; method in brief: as §3
[10] = Anticancer activity against human HCC2998 cells after 48 hrs by sulforhodamine B assay; format: functional; details: HCC 2998, 48 h; method in brief: as §3
HOP-62 = assay: Anticancer activity against human HOP62 cells after 48 hrs by sulforhodamine B assay; format: functional; details: HOP-62, 48 h; method in brief: as §3
NCI-H460 = assay: Anticancer activity against human NCI-H460 cells after 48 hrs by sulforhodamine B assay; format: functional; details: NCI-H460, 48 h; method in brief: as §3
[11] = Anticancer activity against human RXF393 cells after 48 hrs by sulforhodamine B assay; format: functional; details: RXF 393, 48 h; method in brief: as §3
MDA-MB-435 = assay: Anticancer activity against human MDA-MB-435 cells after 48 hrs by sulforhodamine B assay; format: functional; details: MDA-MB-435, 48 h; method in brief: as §3
HT-29 = assay: Anticancer activity against human HT-29 cells after 48 hrs by sulforhodamine B assay; format: functional; details: HT-29, 48 h; method in brief: as §3
[12] = Anticancer activity against human COLO205 cells after 48 hrs by sulforhodamine B assay; format: functional; details: COLO 205, 48 h; method in brief: as §3
SW-620 = assay: Anticancer activity against human SW620 cells after 48 hrs by sulforhodamine B assay; format: functional; details: SW-620, 48 h; method in brief: as §4
HCT-116 = assay: Anticancer activity against human HCT116 cells after 48 hrs by sulforhodamine B assay; format: functional; details: HCT-116, 48 h; method in brief: as §3
OVCAR-5 = assay: Anticancer activity against human OVCAR5 cells after 48 hrs by sulforhodamine B assay; format: functional; details: OVCAR-5, 48 h; method in brief: as §3
SR = assay: Anticancer activity against human SR cells after 48 hrs by sulforhodamine B assay; format: functional; method in brief: as §4

In the case of `Cc1c(C=C2C(=O)NC(=O)NC2=O)c2ccccc2n1Cc1ccc(Br)cc1`, the Activity (OCI-AML-3) is reported as “inactive”.

Molecule `Cc1c(C=C2C(=O)NC(=S)NC2=O)c2ccccc2n1Cc1ccccc1` has a GI50 (SK-OV-3) of 1.89 µM, a GI50 (IGROV-1) of 0.97 µM and a GI50 (A498) of 1.56 µM. The GI50 [1] was 1.89 µM, the GI50 [2] was 0.4 µM and the GI50 (CAKI-1) was 1.57 µM. It also gave a GI50 (ACHN) of 1.37 µM, a GI50 (M14) of 1.4 µM and a GI50 [3] of 1.71 µM. For the same molecule, the GI50 (TK-10) was 1.47 µM, the GI50 (T47D) was 1.9 µM and the GI50 [4] was 0.35 µM. For the same molecule, the GI50 (SK-MEL-5) was 1.37 µM, the GI50 (SN12C) was 1.15 µM and the GI50 [5] was 0.51 µM. The GI50 (OVCAR-4) was 1.24 µM, the GI50 (U-251) was 1.16 µM and the GI50 (SNB-19) was 1.31 µM. The GI50 (MCF7) was 0.7 µM, the GI50 (SNB-75) was 1.51 µM and the GI50 (MDA-MB-468) was 0.51 µM. The GI50 (NCI-H226) was 1.88 µM, the GI50 (SF-268) was 1.26 µM and the GI50 [6] was 0.53 µM. The GI50 (NCI-H322M) was 1.63 µM, the GI50 (NCI-H522) was 1.85 µM and the GI50 (DU-145) was 1.31 µM. For the same molecule, the GI50 (CCRF-CEM) was 0.59 µM, the GI50 (SK-MEL-2) was 2.08 µM and the GI50 (SK-MEL-28) was 1.66 µM. It also gave a GI50 (A549) of 1.85 µM, a GI50 (K562) of 1.26 µM and a GI50 (UACC-257) of 1.41 µM. It also gave a GI50 [7] of 1.14 µM, a GI50 (786-0) of 1.58 µM and an AC50 [8] of 3.31 µM. It also gave a GI50 (KM12) of 0.95 µM, a GI50 (BT-549) of 1.6 µM and a GI50 (HCT-15) of 1.3 µM. It also gave a GI50 (HL-60(TB)) of 0.29 µM, a GI50 (OVCAR-8) of 1.13 µM and a GI50 (MDA-MB-231) of 1.34 µM. It also gave a GI50 [9] of 0.93 µM, a GI50 (UO-31) of 0.88 µM and a GI50 (OVCAR-3) of 1.18 µM. The GI50 (Malme-3M) was 2.31 µM, the GI50 [10] was 1.18 µM and the GI50 (HOP-62) was 1.09 µM. It also gave a GI50 (NCI-H460) of 0.98 µM, a GI50 [11] of 1.23 µM and a GI50 (MDA-MB-435) of 1.15 µM. The GI50 (HT-29) was 1.37 µM, the GI50 [12] was 1.33 µM and the GI50 (SW-620) was 1.24 µM. For the same molecule, the GI50 (HCT-116) was 0.89 µM, the GI50 (OVCAR-5) was 1.75 µM and the GI50 (SR) was 0.34 µM.
